Data from publication PMC6049601 (International Journal of Nanomedicine, 2018).

Key:
[1] = test system: NO in LPS-induced RAW 264.7 cells; test: In vitro anti-inflammatory effect: NO; format: cell-based, Mouse; conditions: 25 μg/mL, LPS 1 μg/mL, 24 h
How it was run: (§1)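 RAW 264.7 mouse macrophages grown in RPMI-1640 with 10% FBS at 37°C, 5% CO2, seeded at 2 × 10^5 cells/well. Cells were exposed to LPS (1 μg/mL) with or without test formulation for 24 h; medium-only and LPS-only wells served as control and model. Supernatants were cleared at 10,000 rpm, 4°C. TNF-α, IL-6 and NO were measured by ELISA kits; mean ± SD, n = 3.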

[2] = Oral bioavailability / pharmacokinetic study in rats; format: in vivo, Sprague-Dawley (SD) rats; conditions: Sprague-Dawley, rat, plasma, iv, 8 mg/kg
How it was run: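 Sprague-Dawley rats (220 ± 20 g, n = 5) were fasted overnight with water allowed, then given test compound solution i.v. at 8 mg/kg. Tail-vein blood was drawn into heparinised tubes at 0.133–12 h. Plasma was extracted with acetonitrile, dried at 30°C, reconstituted in 50% acetonitrile and run on UPLC-QTOF/MS (0.1% formic acid water/acetonitrile gradient). Parameters came from noncompartmental analysis.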

Caco-2 cells = test: Cellular uptake in Caco-2 cells; format: cell-based; conditions: Caco-2, 20 μg/mL, 1, 2 and 4 h
[3] = test system: IL-6 in LPS-induced RAW 264.7 cells; test: In vitro anti-inflammatory effect: IL-6; format: cell-based, Mouse; conditions: 25 μg/mL, LPS 1 μg/mL, 24 h
How it was run: as §1

[4] = In vitro release study by dialysis bag method; format: physicochemical; conditions: solution formulation, water with 1% Tween 80, 37°C
How it was run: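 Test compound was dissolved in water/ethanol/PEG400 (20/40/40, v/v/v). Samples equivalent to 10 mg were sealed in dialysis bags (MWCO ~14,000) and dialysed against 100 mL purified water containing 1% Tween 80 at 37°C. Medium aliquots were taken at set times and replaced with fresh medium, diluted with methanol and assayed by HPLC. Cumulative release percentage was plotted against time.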

[5] = test system: TNF-α in LPS-induced RAW 264.7 cells; test: In vitro anti-inflammatory effect: TNF-α; format: cell-based, Mouse; conditions: 25 μg/mL, LPS 1 μg/mL, 24 h
How it was run: as §1

## Oc1ccc(/C=C/c2cc(O)cc(O)c2)cc1 [Free RES, Resveratrol]
[1]
  Effect on NO compared to the LPS model: substantially suppressed
[2]
  AUC(0-t): 902 ± 33.7 ng·h/mL
  Cmax: 974 ± 302 ng/mL
  MRT inf: 5.27 ± 0.931 h
  Tmax: 7.98 ± 3.24 min
Caco-2 cells
  Cellular uptake (intracellular RES concentration): rapid cellular uptake relative to RES-NPs
[3]
  Effect on IL-6 compared to the LPS model: substantially suppressed
[4]
  In vitro release: released completely in a very short time
[5]
  Effect on TNF-α compared to the LPS model: substantially suppressed
